Assay outcomes as filed in PubChem.
SUMO1 PPI mod = modulators of SUMO1 protein-protein interactions, primary screen, biochemical, uHTS; Small ubiquitin-related modifier 1 (Homo sapiens), P63165; 0.33% of 360,000 active; inhibition, % at 20 µM; SUMO1 binding to a labelled peptide, TR-FRET, 1 h; in the data active means inhibition above about 37%
Target sequence (P63165 whole entry, looked up): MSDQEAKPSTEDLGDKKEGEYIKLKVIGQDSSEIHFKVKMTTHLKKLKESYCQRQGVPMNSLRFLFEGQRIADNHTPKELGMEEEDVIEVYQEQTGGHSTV
LMPTP inh = LMPTP phosphatase inhibitors, primary screen, biochemical, fluorescence intensity, uHTS; recombinant LMPTP-A, OMFP fluorogenic substrate; 0.22% of 360,000 active; inhibition, % at 20 µM;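 active means compounds that cut the enzyme signal by at least half of the control window in the single-dose screen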
Target sequence (P24666 whole entry, looked up): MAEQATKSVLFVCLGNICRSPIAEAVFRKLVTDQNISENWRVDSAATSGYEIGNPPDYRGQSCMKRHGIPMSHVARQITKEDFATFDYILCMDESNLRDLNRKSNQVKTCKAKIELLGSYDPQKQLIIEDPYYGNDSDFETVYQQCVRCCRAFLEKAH
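Test system: LMPTP-A, protein tyrosine phosphatase of low molecular weight; Input: 0.625 nM enzyme; Incubation: 50 min dark incubation at room temperature; Signal: endpoint fluorescence intensity from OMFP dephosphorylation; Read-out basis: % inhibition versus control wells.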
NadD inh = inhibitors of S. aureus NadD, primary screen, biochemical, colorimetric, uHTS. Nicotinate-nucleotide adenylyltransferase NadD (Staphylococcus aureus N315). purified NadD enzyme, colorimetric absorbance read-out. inhibition, % at 20 µM. 0.78% of 360,000 active. AID 602399, 2012; in the data active means inhibition above about 26%
STEP block = STEP phosphatase inhibitors, primary screen, biochemical, fluorescence intensity, uHTS | recombinant STEP, OMFP fluorogenic substrate | inhibition, % at 20 µM | 0.25% of 360,000 active;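 active means inhibition at 20 µM, scaled per plate between control wells, above about 37%, limit read from the data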
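System: STEP (striatal-enriched tyrosine phosphatase) enzyme, cell-free; medium: Bis-Tris pH 6.0 buffer with DTT, detergent; dosing: 20 µM, 1% DMSO; times: reaction 20 min, ambient temperature; detection: fluorescence, 480/540 nm; read-out basis: normalized % inhibition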
DNMT1 block = human DNMT1 methyltransferase inhibitors, primary screen, biochemical, molecular beacon, fluorescence, HinP1I cleavage, uHTS; DNA (cytosine-5)-methyltransferase 1 (Homo sapiens), P26358; 0.83% of 360,000 active; inhibition (reported as % activation of signal), % at 10 µM; AID 588458, 2011; in the data active means inhibition above about 50%
Scp-1 inhibitor = Scp-1 phosphatase inhibitors, primary screen, biochemical, colorimetric, uHTS; Recombinant Scp1, phosphopeptide, malachite green phosphate absorbance; inhibition, % at 20 µM; 0.88% of 340,000 active; AID 493091, 2011;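 active means inhibition above about 50% at 20 µM, limit read from the data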
Target sequence (Q9GZU7 76-261 limits assumed): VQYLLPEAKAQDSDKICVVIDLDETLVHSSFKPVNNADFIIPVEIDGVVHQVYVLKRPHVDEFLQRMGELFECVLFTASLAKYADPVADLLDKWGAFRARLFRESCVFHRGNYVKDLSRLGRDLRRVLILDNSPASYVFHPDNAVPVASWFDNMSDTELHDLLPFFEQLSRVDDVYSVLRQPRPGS
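Incubation: 45 min enzyme reaction at room temperature / System: truncated SCP-1 phosphatase (76-261aa) / Reagent: Phospho 17-mer peptide substrate / Buffer or medium: Acidic Tris acetate buffer with magnesium and detergent / Signal: absorbance at 630 nm / Doses: one concentration, 20 µM, with 1.0% DMSO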
STEP conf = STEP phosphatase inhibitor hit confirmation, biochemical, fluorescence intensity, single concentration. shares compounds with STEP block. recombinant STEP, OMFP fluorogenic substrate. inhibition, % at 20 µM. 32% of 520 active; call rule not given here
NadD conf = inhibitors of S. aureus NadD, confirmation, biochemical, colorimetric, single concentration; shares compounds with NadD inh; purified S. aureus NadD, colorimetric enzyme assay; inhibition, % at 20 µM; 13% of 2,000 active; in the data active means inhibition mostly above about 42%, no sharp cut-off; inactive means mostly below about 42%
Each line names hits and unclear results; the compound was inactive in the other large screens (follow-up assays come after a bar, where shown). The list is not random: actives were taken first. Their share in the collection is about 2.3%.

COCC1=C(C(=O)OC(C)OC(=O)OC(C)C)N2C(=O)[C@@H](NC(=O)/C(=N\OC)c3csc(N)n3)[C@H]2SC1 (some centres not stated)	none
C[C@H](CO)N1C[C@H](C)[C@H](CN(C)S(=O)(=O)c2ccc(Cl)cc2)OCc2cnnn2CCCC1=O	none (no result: Scp-1 inhibitor)
Cc1[nH]n(-c2ccccc2)c(=O)c1C=Nc1ccc(S(=O)(=O)N=C(N)N)cc1	none
CC1(C)Cc2c(sc(NC(=O)C(=O)NCCCN3CCOCC3)c2C#N)CO1	STEP block 68 | STEP conf inactive
CCOC(=O)c1cnn(-c2ccc(C)cc2)c1N	none
O=S(=O)(Nc1ccc(Cl)cc1)c1ccc(N2CCOCC2)c(NC(=S)NCCN2CCOCC2)c1	STEP block 92 | STEP conf 71
CCN1CCN(CCCN(Cc2ccco2)C(=S)Nc2cc(Cl)ccc2C)CC1	STEP block 41 | STEP conf inactive
O=C1CN(c2nc3nonc3nc2N2CCCCC2)CCN1	none
CN1CCN(C(=S)c2ccc(N(C)C)cc2)CC1	STEP block 83 | STEP conf inactive
Cc1cccc(C)c1NC(=S)N(CCN1CCCCCC1)Cc1ccco1	none
COc1ccc(C(=O)Nc2cc(-c3ccc(C)cc3)no2)cc1	STEP block 94 | STEP conf inactive
COc1cccc(C(O)c2nc(-c3ccccc3)cs2)c1 (configuration not stated)	none (no result: Scp-1 inhibitor)
CCOC(=O)C1(C)CCCN1C(=O)c1ccc(OC)cc1 (configuration not stated)	none (no result: Scp-1 inhibitor)
COc1cc(C#Cc2c(-c3cncn3C)n(C)c3ccc(-c4cnc(N5CCOCC5)nc4)cc23)cc(OC)c1	NadD inh 45 | NadD conf inactive
Cc1n[nH]c(=O)nc1NCCN(C)C	none
C[C@H](c1ccccc1)N1C[C@@H](COCc2ccccc2)Oc2cc(N3CC[C@@H](N(C)C)C3)ccc2S1(=O)=O	none (no result: STEP block, DNMT1 block, Scp-1 inhibitor)
C/C(CC(=O)Nc1ccc(Cl)c(Cl)c1)=N\NC(=O)C(=O)N1CCCCC1	none
COc1ccccc1NS(=O)(=O)c1ccc(NN=C2CCCCC2)c([N+](=O)[O-])c1	STEP block 92 | STEP conf inactive
CSc1ccc(C(=S)N2CCN(C)CC2)cc1	STEP block 73 | STEP conf inactive
CN(C)c1cccc(CNC(=O)c2csc([C@H]3C[C@H](O)[C@@H](CO)O3)n2)c1	none (no result: Scp-1 inhibitor)
CC1(C(=O)NS(=O)(=O)C2CC2)CCN(C(=O)c2cccc(Cl)c2)C1 (configuration not stated)	none (no result: Scp-1 inhibitor)
Cc1cccc(C)c1NC(=S)N(Cc1ccco1)C1CCN(C(C)C)CC1	STEP block 46 | STEP conf inactive
Cc1cc(C)c(NC(=S)N2CCC(N(C)CC3CCCO3)CC2)c(C)c1 (configuration not stated)	STEP block 86 | STEP conf inactive
Cc1cc(O)c(C(=O)/C=C/c2cccc([N+](=O)[O-])c2)c(=O)o1	NadD inh 35 | NadD conf inactive
Cc1ccc2nc(NC(=O)c3ccc(NS(=O)(=O)c4cccs4)cc3)sc2c1	none
O=C(O)c1ccc(NC(=S)Nc2ccccc2)cc1	STEP block 107 | STEP conf inactive
COc1cc(NS(=O)(=O)c2ccc(NC(=S)NC(=O)c3sc4ccccc4c3Cl)cc2)nc(OC)n1	none
O=C(CN1C(=O)/C(=C/c2cccc(Cl)c2)SC1=S)NC1C=CS(=O)(=O)C1 (configuration not stated)	none
O=[N+]([O-])c1cc(S(=O)(=O)Nc2cccc(Cl)c2)ccc1N/N=C/c1ccc(N2CCOCC2)cc1	NadD inh 28 | NadD conf inactive
O=S(=O)(O)c1cc(O)c2ccc(Nc3ccccc3)cc2c1	SUMO1 PPI mod 83, LMPTP inh 93, NadD inh 33, STEP block 99, DNMT1 block 100, Scp-1 inhibitor 99 | NadD conf 66
COc1ccc(C(=O)Nc2ccc(/C(C)=N/NC(=O)c3ccncc3)cc2)cc1	LMPTP inh 54, STEP block 82 (no result: Scp-1 inhibitor) | STEP conf inactive
Cc1ccc(NC(=O)c2sc3nc(C)nc(N4CCN(c5ccccn5)CC4)c3c2C)c(C)c1	none
NS(=O)(=O)c1ccc(NC(=O)Nc2ccc3c(c2)OCO3)cc1	none
COc1ccccc1CCNS(=O)(=O)c1cc2c3c(c1)CCN3C(=O)CC2	none
Cc1cc2cc(C)c(NCCNC(=O)c3ccccc3)nc2cc1C	none
CN1CCN(C(=S)c2ccc(Br)cc2)CC1	STEP block 80 | STEP conf 43
Cc1cc2nc(/C=C/c3nc4cc(C)c(C)cc4[nH]3)[nH]c2cc1C	NadD inh 31, STEP block 46 | STEP conf inactive | NadD conf inactive
COC(=O)C[C@@H]1C=C[C@@H](NS(=O)(=O)c2ccc(OC)cc2)[C@@H](CO)O1	none (no result: NadD inh, STEP block, DNMT1 block, Scp-1 inhibitor)
COc1ccc(S(=O)(=O)N(C)C)cc1NS(=O)(=O)c1ccc(F)c(F)c1F	none
Cc1[nH]n(-c2ccc(Br)cc2)c(=O)c1C=Nc1ccc(S(=O)(=O)Nc2nccs2)cc1	NadD inh 42 | NadD conf inactive
C/C=C\C=C/C(=O)Nc1cccc(C2=NOC3(C2)C[C@@H](C(N)=O)N(C(=O)COc2ccc(Cl)cc2)C3)c1 (some centres not stated)	NadD inh 38 | NadD conf 62
Cc1c(Cl)cnc(NC(=O)COC(=O)/C=C/c2ccco2)c1Cl	none
COc1ccc(NC(=O)CN(C)C(=O)C(Sc2ccccc2)c2ccccc2)cc1 (configuration not stated)	none
O=C(NC1CCCCCC1)C(=S)NC1CCCCC1	STEP block 57 | STEP conf 31
OCCN1CCN(C(=S)c2ccc(Cl)c(Cl)c2)CC1	STEP block 90 | STEP conf 60
O=S1OCCN1c1ccccc1 (configuration not stated)	STEP block 42 | STEP conf inactive
COc1ccc(NC(=O)c2cc(S(=O)(=O)N3CCOCC3)ccc2C)cc1S(=O)(=O)N1CCOCC1	none
COc1ccc(-c2nn(-c3ccccc3)cc2C(=O)NC(=S)NNC(=O)c2ccncc2)cc1	NadD inh 58 | NadD conf inactive
NS(=O)(=O)c1cccc(NC(=O)CN2CCc3ccccc32)c1	NadD inh 38 | NadD conf inactive
Oc1cccc(C(O)CNCc2ccc(OCc3ccc(Cl)cc3Cl)cc2)c1 (configuration not stated)	none
